Laboratory results taken from ChEMBL document CHEMBL3102805, “Truncated Orexin Peptides: Structure-Activity Relationship Studies” (ACS Med Chem Lett, 2013).
Where a SMILES comes first, the peptide text is derived from it.

What was measured:
Orexin receptor type 2 = target: T1, Orexin receptor type 2 (Homo sapiens, UniProt O43614); experiment: Agonist activity at human OX2 receptor overexpressed in CHO-RD-HGA16 cells assessed as calcium mobilization after 15 mins by fluorescence assay; assay type: functional, cell-based
T1 sequence (O43614 whole entry): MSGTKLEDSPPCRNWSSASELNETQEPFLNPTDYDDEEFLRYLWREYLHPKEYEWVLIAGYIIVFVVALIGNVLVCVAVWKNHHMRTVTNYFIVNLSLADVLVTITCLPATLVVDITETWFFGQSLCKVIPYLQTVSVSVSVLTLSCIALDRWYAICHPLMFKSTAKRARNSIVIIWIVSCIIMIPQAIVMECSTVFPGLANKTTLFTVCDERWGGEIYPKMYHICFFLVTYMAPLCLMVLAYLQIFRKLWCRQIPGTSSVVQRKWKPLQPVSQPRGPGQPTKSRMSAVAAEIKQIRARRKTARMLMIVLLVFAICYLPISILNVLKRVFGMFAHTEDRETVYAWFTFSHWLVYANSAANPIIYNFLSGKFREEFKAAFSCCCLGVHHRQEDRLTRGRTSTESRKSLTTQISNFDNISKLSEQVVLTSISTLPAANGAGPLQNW

[1] = target: T2, Orexin/Hypocretin receptor type 1 (Homo sapiens, UniProt O43613); experiment: Agonist activity at human OX1 receptor overexpressed in CHO-RD-HGA16 cells assessed as calcium mobilization after 15 mins by fluorescence assay; assay type: functional, cell-based
T2 sequence (O43613 whole entry): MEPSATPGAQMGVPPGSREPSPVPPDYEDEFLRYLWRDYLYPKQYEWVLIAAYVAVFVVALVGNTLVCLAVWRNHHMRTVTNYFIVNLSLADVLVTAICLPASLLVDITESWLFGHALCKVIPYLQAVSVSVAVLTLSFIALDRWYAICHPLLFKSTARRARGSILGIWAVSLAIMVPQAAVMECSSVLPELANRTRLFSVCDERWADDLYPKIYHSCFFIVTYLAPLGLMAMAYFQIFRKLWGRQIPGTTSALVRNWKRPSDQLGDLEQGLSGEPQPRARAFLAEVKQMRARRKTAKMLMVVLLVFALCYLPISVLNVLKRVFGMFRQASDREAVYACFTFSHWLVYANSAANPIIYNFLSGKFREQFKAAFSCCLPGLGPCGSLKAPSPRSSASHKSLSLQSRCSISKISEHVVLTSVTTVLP
In short: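 EC50 from 8-point half-log concentration-response curves. Values are means of at least three independent experiments in duplicate, with SEM, or means of two independent duplicate experiments.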

Homo sapiens = organism: Homo sapiens; experiment: Selectivity ratio of EC50 for human OX2 receptor to EC50 for human OX1 receptor

Structure (SMILES)	EC50 (Orexin receptor type 2)	EC50 [1]	Ratio EC50 (Homo sapiens)
CC[C@H](C)[C@H](NC(=O)CNC(=O)[C@H](C)NC(=O)[C@H](C)NC(=O)[C@H](Cc1cnc[nH]1)NC(=O)[C@H](CC(N)=O)NC(=O)CNC(=O)[C@H](CO)NC(=O)[C@H](C)NC(=O)[C@H](CCC(N)=O)NC(=O)[C@H](CC(C)C)NC(=O)[C@H](CC(C)C)NC(=O)[C@H](CCCNC(=N)N)NC(=O)[C@H](CCC(N)=O)NC(=O)[C@H](CC(C)C)NC(=O)[C@@H](N)CCCNC(=N)N)C(=O)N[C@@H](CC(C)C)C(=O)N[C@H](C(=O)N[C@@H](CCSC)C(N)=O)[C@@H](C)O (H-RLQRLLQASGNHAAGILTM-NH2)	99.3 nM	144 nM	0.7
CC[C@H](C)[C@H](NC(=O)CNC(=O)[C@H](C)NC(=O)[C@H](C)NC(=O)[C@H](Cc1cnc[nH]1)NC(=O)[C@H](CC(N)=O)NC(=O)CNC(=O)[C@H](C)NC(=O)CNC(=O)[C@H](Cc1cnc[nH]1)NC(=O)[C@H](CC(C)C)NC(=O)[C@H](CC(C)C)NC(=O)[C@H](C)NC(=O)[C@@H](N)Cc1ccc(O)cc1)C(=O)N[C@@H](CC(C)C)C(=O)N[C@H](C(=O)N[C@@H](CC(C)C)C(N)=O)[C@@H](C)O (H-YALLHGAGNHAAGILTL-NH2)	439 nM	78.9 nM	5.6
CC[C@H](C)[C@H](NC(=O)CNC(=O)[C@H](C)NC(=O)[C@H](C)NC(=O)[C@H](Cc1cnc[nH]1)NC(=O)[C@H](CC(N)=O)NC(=O)CNC(=O)[C@H](C)NC(=O)CNC(=O)[C@H](Cc1cnc[nH]1)NC(=O)[C@H](CC(C)C)NC(=O)[C@H](C)NC(=O)[C@H](CCC(=O)O)NC(=O)[C@@H](N)Cc1ccc(O)cc1)C(=O)N[C@@H](CC(C)C)C(=O)N[C@H](C(=O)N[C@@H](CC(C)C)C(N)=O)[C@@H](C)O (H-YEALHGAGNHAAGILTL-NH2)	1890 nM	212 nM	8.9
CC[C@H](C)[C@H](NC(=O)CNC(=O)[C@H](C)NC(=O)[C@H](C)NC(=O)[C@H](Cc1cnc[nH]1)NC(=O)[C@H](CC(N)=O)NC(=O)CNC(=O)[C@H](C)NC(=O)CNC(=O)[C@H](Cc1cnc[nH]1)NC(=O)[C@H](C)NC(=O)[C@H](CC(C)C)NC(=O)[C@H](CCC(=O)O)NC(=O)[C@@H](N)Cc1ccc(O)cc1)C(=O)N[C@@H](CC(C)C)C(=O)N[C@H](C(=O)N[C@@H](CC(C)C)C(N)=O)[C@@H](C)O (H-YELAHGAGNHAAGILTL-NH2)	7850 nM	3230 nM	2.4
CC[C@H](C)[C@H](NC(=O)CNC(=O)[C@H](C)NC(=O)[C@H](C)NC(=O)[C@H](Cc1cnc[nH]1)NC(=O)[C@H](CC(N)=O)NC(=O)CNC(=O)[C@H](C)NC(=O)CNC(=O)[C@H](C)NC(=O)[C@H](CC(C)C)NC(=O)[C@H](CC(C)C)NC(=O)[C@H](CCC(=O)O)NC(=O)[C@@H](N)Cc1ccc(O)cc1)C(=O)N[C@@H](CC(C)C)C(=O)N[C@H](C(=O)N[C@@H](CC(C)C)C(N)=O)[C@@H](C)O (H-YELLAGAGNHAAGILTL-NH2)	1910 nM	493 nM	3.9
CC[C@H](C)[C@H](NC(=O)CNC(=O)[C@H](C)NC(=O)[C@H](C)NC(=O)[C@H](Cc1cnc[nH]1)NC(=O)[C@H](CC(N)=O)NC(=O)CNC(=O)[C@H](C)NC(=O)[C@H](C)NC(=O)[C@H](Cc1cnc[nH]1)NC(=O)[C@H](CC(C)C)NC(=O)[C@H](CC(C)C)NC(=O)[C@H](CCC(=O)O)NC(=O)[C@@H](N)Cc1ccc(O)cc1)C(=O)N[C@@H](CC(C)C)C(=O)N[C@H](C(=O)N[C@@H](CC(C)C)C(N)=O)[C@@H](C)O (H-YELLHAAGNHAAGILTL-NH2)	1440 nM	422 nM	3.4
CC[C@H](C)[C@H](NC(=O)CNC(=O)[C@H](C)NC(=O)[C@H](C)NC(=O)[C@H](Cc1cnc[nH]1)NC(=O)[C@H](CC(N)=O)NC(=O)[C@H](C)NC(=O)[C@H](C)NC(=O)CNC(=O)[C@H](Cc1cnc[nH]1)NC(=O)[C@H](CC(C)C)NC(=O)[C@H](CC(C)C)NC(=O)[C@H](CCC(=O)O)NC(=O)[C@@H](N)Cc1ccc(O)cc1)C(=O)N[C@@H](CC(C)C)C(=O)N[C@H](C(=O)N[C@@H](CC(C)C)C(N)=O)[C@@H](C)O (H-YELLHGAANHAAGILTL-NH2)	1360 nM	1040 nM	1.3
CC[C@H](C)[C@H](NC(=O)CNC(=O)[C@H](C)NC(=O)[C@H](C)NC(=O)[C@H](Cc1cnc[nH]1)NC(=O)[C@H](C)NC(=O)CNC(=O)[C@H](C)NC(=O)CNC(=O)[C@H](Cc1cnc[nH]1)NC(=O)[C@H](CC(C)C)NC(=O)[C@H](CC(C)C)NC(=O)[C@H](CCC(=O)O)NC(=O)[C@@H](N)Cc1ccc(O)cc1)C(=O)N[C@@H](CC(C)C)C(=O)N[C@H](C(=O)N[C@@H](CC(C)C)C(N)=O)[C@@H](C)O (H-YELLHGAGAHAAGILTL-NH2)	2320 nM	3070 nM	0.8
CC[C@H](C)[C@H](NC(=O)CNC(=O)[C@H](C)NC(=O)[C@H](C)NC(=O)[C@H](C)NC(=O)[C@H](CC(N)=O)NC(=O)CNC(=O)[C@H](C)NC(=O)CNC(=O)[C@H](Cc1cnc[nH]1)NC(=O)[C@H](CC(C)C)NC(=O)[C@H](CC(C)C)NC(=O)[C@H](CCC(=O)O)NC(=O)[C@@H](N)Cc1ccc(O)cc1)C(=O)N[C@@H](CC(C)C)C(=O)N[C@H](C(=O)N[C@@H](CC(C)C)C(N)=O)[C@@H](C)O (H-YELLHGAGNAAAGILTL-NH2)	1580 nM	3060 nM	0.5
CC[C@H](C)[C@H](NC(=O)CNC(=O)[C@H](C)NC(=O)[C@H](C)NC(=O)[C@H](Cc1cnc[nH]1)NC(=O)[C@H](CC(N)=O)NC(=O)CNC(=O)[C@H](C)NC(=O)[C@@H]1CCCN1C(=O)[C@H](Cc1cnc[nH]1)NC(=O)[C@H](CC(C)C)NC(=O)[C@H](CC(C)C)NC(=O)[C@H](CCC(=O)O)NC(=O)[C@@H](N)Cc1ccc(O)cc1)C(=O)N[C@@H](CC(C)C)C(=O)N[C@H](C(=O)N[C@@H](CC(C)C)C(N)=O)[C@@H](C)O (H-YELLHPAGNHAAGILTL-NH2)	2180 nM	2480 nM	0.9
CC[C@H](C)[C@H](NC(=O)CNC(=O)[C@H](C)NC(=O)[C@H](C)NC(=O)[C@H](Cc1cnc[nH]1)NC(=O)[C@H](CC(N)=O)NC(=O)CNC(=O)[C@H](C)NC(=O)CNC(=O)[C@@H]1CCCN1C(=O)[C@H](CC(C)C)NC(=O)[C@H](CC(C)C)NC(=O)[C@H](CCC(=O)O)NC(=O)[C@@H](N)Cc1ccc(O)cc1)C(=O)N[C@@H](CC(C)C)C(=O)N[C@H](C(=O)N[C@@H](CC(C)C)C(N)=O)[C@@H](C)O (H-YELLPGAGNHAAGILTL-NH2)	1990 nM	1200 nM	1.7
CC[C@H](C)[C@H](NC(=O)CNC(=O)[C@H](C)NC(=O)[C@H](C)NC(=O)[C@H](Cc1cnc[nH]1)NC(=O)[C@H](CC(N)=O)NC(=O)CNC(=O)[C@H](C)NC(=O)CNC(=O)[C@H](Cc1cnc[nH]1)NC(=O)[C@@H]1CCCN1C(=O)[C@H](CC(C)C)NC(=O)[C@H](CCC(=O)O)NC(=O)[C@@H](N)Cc1ccc(O)cc1)C(=O)N[C@@H](CC(C)C)C(=O)N[C@H](C(=O)N[C@@H](CC(C)C)C(N)=O)[C@@H](C)O (H-YELPHGAGNHAAGILTL-NH2)	1610 nM	1130 nM	1.4
